# Assay outcomes deposited in PubChem by Broad Institute.
# A selection: hits, their analogues and other compounds. The true share with any hit is near 2.6%.
# SR-BI uptake up: activators of SR-BI mediated DiI-HDL uptake, primary screen, ldlA[mSR-BI] CHO cells, DiI fluorescence; 3 h; 100 = double the neutral-control signal; activation, % at 12.5 µM; actives 0.096% (n = 320,000); AID 504775, 2011;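 active = mean replicate activation of at least 60% and every replicate at or above 60%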
#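 System: LDL receptor-deficient CHO ldlA cells overexpressing murine SR-BI | Timing: 3 h uptake period with compound, 37 °C | Medium: HEPES-buffered (25 mM, pH 7.4) F12 plus 0.5% BSA | Dosing: Single-point compound dose | Signal: Bottom-read fluorescence, 550/595 nm | Read-out: Retained DiI signal reflecting DiI-HDL uptake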
# PvdQ acylase: P. aeruginosa PvdQ acylase inhibitors, primary screen, biochemical, fluorescence, plate reader and imaging, single point; actives 0.063% (n = 340,000); inhibition, % at 10 µM; PvdQ acylase [Pseudomonas aeruginosa LESB58]; purified PvdQ acylase; in the data active = inhibition above about 30%, passing the limit was not always enough
# dFosB act-1: activators of delta FosB homodimer, primary screen, biochemical, fluorescence polarization, TAMRA-CDK5 oligo, single point; Protein FosB (Mus musculus), P13346; purified delta FosB; percent of positive-control signal above neutral wells; activation, % at 25 µM; actives 0.99% (n = 340,000);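 active = mean activation above about 17%, with every replicate also reaching it, limit read from the data, passing the limit was not always enough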
# Target sequence (P13346 whole entry, looked up): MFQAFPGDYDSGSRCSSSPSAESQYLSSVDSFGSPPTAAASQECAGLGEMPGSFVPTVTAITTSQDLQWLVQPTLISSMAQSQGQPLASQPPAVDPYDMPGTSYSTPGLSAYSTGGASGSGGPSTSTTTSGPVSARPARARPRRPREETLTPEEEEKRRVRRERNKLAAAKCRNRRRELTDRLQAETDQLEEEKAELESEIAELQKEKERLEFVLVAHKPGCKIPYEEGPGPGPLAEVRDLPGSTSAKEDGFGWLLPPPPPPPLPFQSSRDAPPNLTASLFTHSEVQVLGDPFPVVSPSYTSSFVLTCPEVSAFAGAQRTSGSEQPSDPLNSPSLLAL
# rRNA inh HTS: reduced GFP signal of wild-type E. coli, primary screen, bacterial rRNA inhibitor project, GFP/RFP fluorescence, OD600, single point; E. coli WT GFP vs humanized-ribosome RFP mutants, 24 h; active compounds read low; DMSO median 0, no signal -100; GFP signal change (wild-type ribosome), % (concentration not given with the values); actives 1.6% (n = 350,000);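 active = significant combined selectivity score with lowered wild-type GFP, culture density cut under 30%, mutant RFP and density less affected; inactive = any of these conditions unmet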
# XiGFP reactiv: activators of inactive X chromosome reactivation, primary screen, imaging, XiGFP fibroblasts, GFP high-content imaging, set 2 | XiGFP mouse fibroblasts, % GFP-positive cells imaging, 3 d; cells co-treated with 5-aza-dC sensitizer; scaled so ellipticine positive control = 100% | activation, % at 7.58 µM | actives 0.055% (n = 360,000);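 active = mean normalized replicate activation at least 10% and every replicate at or above 10%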
#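 System: 68-5-11 XiGFP fibroblast line; Timing: 3 days compound exposure; Compound dosing: one concentration, pinned; Benchmarks: positive control ellipticine, 6 µM final; Buffer or medium: DMEM containing 5-aza-dC.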
# SR-BI HDL uptake: inhibitors of SR-BI mediated HDL lipid uptake, primary screen, ldlA[mSR-BI] cells, fluorescence, single point; Scavenger receptor class B member 1 (Mus musculus), Q61009; ldlA[mSR-BI] CHO cells, DiI-HDL uptake fluorescence, 3 h; inhibition, % at 12.5 µM; actives 0.96% (n = 320,000); AID 488896, 2010;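 active = mean replicate inhibition of at least 70% and a set share of replicates each scoring 70 or more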
# dFosB act-2: activators of mouse delta FosB DNA binding, confirmation, biochemical, fluorescence polarization, TAMRA-CDK5 oligo, cherry-picked samples; shares compounds with dFosB act-1; purified delta FosB; normalised: neutral wells 0, positive control 100; activation, % at 24.9 µM; 2,400 tested, under 10 active; AID 588690, 2011;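 active = highest replicate activation at or above 34% and every replicate reaching that threshold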;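 also: higher polarization means more probe DNA bound by delta FosB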
# Numbers stand for hits; . = inactive; ? = inconclusive; / = no result given.
SMILES,SR-BI uptake up,PvdQ acylase,dFosB act-1,rRNA inh HTS,XiGFP reactiv,SR-BI HDL uptake,dFosB act-2
O=C(N/N=C/c1cccc2nccnc12)c1ccccc1O,/,.,23.2,.,.,/,.
COc1ccc2cc(C#N)c(SCC(=O)NNC(=O)Cc3ccccc3)nc2c1,.,.,68.2,/,/,.,.
C/C(=N/NC(=O)c1cccs1)c1ccc(NC(=O)COc2ccc(Cl)cc2)cc1,.,.,32,/,/,.,.
O=C(NNC(=O)c1ccc(NC(=O)c2ccccc2)cc1)c1ccccc1,.,.,18,.,.,.,.
CC(=O)c1cc2c(cc1C)CCCC2(C)C,/,/,/,.,.,/,/
COc1ccc(Cc2nc3c4c(ncn3n2)Oc2c(ccc3ccccc23)C4c2ccc(OC)c(OC)c2)cc1 (stereo not given),.,.,31.9,.,.,.,.
COc1ccc(C(=O)Nc2nc3ccccc3[nH]2)cc1OC,.,.,.,.,/,.,/
COc1ccc(CCNC(=O)Cn2cccc2C(=O)c2ccccc2)c(OC)c1,.,.,.,.,.,.,/
CN(c1ccccc1)S(=O)(=O)c1ccc(Cl)c(C(=O)Nc2ccc(-c3nc4ccccc4[nH]3)cc2)c1,.,.,44.0,/,.,.,.
COc1ccc(Br)cc1C(=O)Nc1cccc(NC(=O)c2ccco2)c1,.,.,.,/,/,.,/
CCN1CCN(c2c(C=O)c(Cl)nc3ccc(OC)cc23)CC1,.,.,27,.,.,.,.
CS(=O)(=O)c1cccc(C(=O)Nc2ccc(-c3nc4ccccc4[nH]3)cc2)c1,.,.,36.8,.,.,.,.
S=c1nc(-c2ccc(Br)cc2)[nH]c2ccccc12,/,.,45.4,.,.,/,.
CS(=O)(=O)N1CCN(c2ccc([N+](=O)[O-])c(N3CCOCC3)c2)CC1,.,.,.,/,/,.,/
Cc1cc(C)c2nc(-c3ccccn3)cc(C(=O)NCCc3ccc(S(N)(=O)=O)cc3)c2c1,.,.,.,.,.,.,/
O=C(N/N=C/c1ccco1)c1cc(-c2ccccc2)nc2ccccc12,.,.,.,.,.,.,/
COCCN1CCN(Cc2cn[nH]c2-c2cc3ccccc3o2)CC1,.,.,.,.,.,.,/
CCC(=O)NC(=S)Nc1ccc(NC(=O)c2cc3ccccc3o2)c(OC)c1,.,.,66.9,.,.,.,.
CNC(=O)C[C@H]1CC[C@H]2[C@H](COc3ccc(NC(=O)c4ccccc4F)cc3C(=O)N2C)O1,/,/,/,.,.,/,/
COc1ccccc1C(=O)NCC(=O)OCC(=O)Nc1cccc(S(=O)(=O)N(C)C)c1,.,.,.,.,.,.,/
CCOC(=O)c1c(C)[nH]c(C(=O)OC(C)C(=O)NC2CCCCC2C)c1C (stereo not given),.,.,49.0,.,.,.,.
O=C(C[C@H]1C/C=C\C[C@H](NC(=O)OCC2c3ccccc3-c3ccccc32)C(=O)O[C@@H](c2ccccc2)CNC1=O)NCCO,.,.,?,.,.,.,/
C/C(=N\NC(=O)c1c(Cl)c(C)nn1C)c1cccc(NC(=O)c2cccc(F)c2)c1,.,.,.,.,.,.,/
O=C(Nc1ccc(NC(=O)c2ccc3c(c2)OCCO3)cc1)c1ccccc1,.,.,35,.,.,.,.
CC(C)C[C@H]1CNC(=S)N1CC1CCCN1C[C@H](CC(C)C)N1C[C@H](Cc2ccc(O)cc2)N(CC2CCCCC2)C1=S (stereo not given in full),.,.,27.1,.,.,.,.
SMILES,SR-BI uptake up,PvdQ acylase,dFosB act-1,rRNA inh HTS,XiGFP reactiv,SR-BI HDL uptake,dFosB act-2
COc1ccc(Nc2oc(COc3ccc(Cl)cc3)nc2C#N)cc1,.,.,22.3,/,/,.,.
Cn1c(O)c(C=Nc2ccc(Br)cc2)sc1=O,.,.,.,.,.,.,/
COc1ccc(/C=N/NC(=O)c2ccc(N(C)S(=O)(=O)c3ccccc3)cc2)c(OC)c1,.,.,.,.,.,.,/
C=CCc1ccc(OCCn2nnc3ccccc32)c(OC)c1,.,.,.,.,.,.,/
COC(=O)[C@]1(C)N[C@H](c2ccc(-c3cccc(Cl)c3)cc2)[C@@H]2C(=O)N(C)C(=O)[C@@H]21,.,.,.,.,.,.,/
CCn1cc(C(=O)NP(=O)(Nc2ccc(C)cc2)Nc2ccc(C)cc2)c2ccccc21,164.8,.,35.6,.,.,.,.
Cc1c(C(=O)NCc2cccs2)oc2ccc(Br)cc12,.,.,.,/,/,.,/
Oc1ccc(Nc2nc(-c3ccccc3)nc3ccccc23)cc1,.,.,.,.,/,.,/
Cc1oc(-c2cccs2)nc1CN1CC[C@@](O)(c2ccccc2)[C@H]2CCCC[C@@H]21,.,.,.,/,.,.,/
Cc1cc(C(=O)COC(=O)c2ccc[nH]c2=O)c(C)n1-c1ccccc1F,/,.,.,.,.,/,/
Cc1c(-c2nc(N)nc(Nc3ccc(F)cc3)n2)oc2ccccc12,.,.,70.7,/,/,.,.
O=C(/C=C/c1cc2c(cc1Br)OCO2)NCc1ccc(F)cc1,.,.,24.7,/,/,.,.
Cc1[nH]nc2nc(SCC(=O)NCCC3=CCCCC3)n(-c3ccc(Br)cc3)c(=N)c12,.,.,66,.,.,.,.
CCC1Oc2ccccc2N(CC(=O)NCCCN2CCCCC2CC)C1=O (stereo not given),.,.,.,.,/,.,/
O=C(Nc1ccc(-c2ccc3nncn3n2)cc1)c1ccc(Br)o1,/,.,54.0,.,.,/,.
O=C(Nc1cccc(Cl)c1)c1ccc2c(c1)SC1=NS(=O)(=O)CCN12,.,.,26.4,.,.,.,.
Cc1ccc(C(=O)N2CCN(c3ccc(NC(=O)c4cc(C)cc(C)c4)cc3)CC2)cc1,.,.,.,.,.,.,/
CCCNC(=O)C[C@@H]1CC[C@@H]2[C@H](COc3ccc(NC(=O)c4ccc(Cl)cc4)cc3C(=O)N2C)O1,/,/,/,.,.,/,/
COc1cccc(/C=N/Nc2snc(SC)c2C#N)c1,.,.,.,/,/,.,/
COc1ccc(Cc2nnc(NC(=O)c3cccc(F)c3)s2)cc1OC,.,.,18.8,.,.,.,.
